Test results as given in ChEMBL document CHEMBL3352004, “(7-Benzyloxy-2,3-dihydro-1H-pyrrolo[1,2-a]indol-1-yl)acetic Acids as S1P1 Functional Antagonists” (ACS Med Chem Lett, 2014).
Values after ≈ are worked out from the molar mass of the structure shown.

Assays:
[1] = Activation of Inward rectifier potassium channel in human atrial myocytes; type: cell-based; conditions: Cardiac atrium
[2] = Volume of distribution at steady state in Sprague-Dawley rat at 1 mg/kg, iv; type: ADME, organism-based; set-up: dose 1 mg/kg, route intravenous; conditions: in vivo, read-out: Vdss
[3] = Systemic clearance in Sprague-Dawley rat at 1 mg/kg, iv; type: ADME, organism-based; set-up: dose 1 mg/kg, route intravenous; conditions: in vivo
[4] = biological target: Sphingosine 1-phosphate receptor 3 (Homo sapiens, UniProt Q99500); test: Agonist activity at human S1P3 receptor by beta-arrestin recruitment assay
Sequence of Sphingosine 1-phosphate receptor 3 (Q99500 whole entry): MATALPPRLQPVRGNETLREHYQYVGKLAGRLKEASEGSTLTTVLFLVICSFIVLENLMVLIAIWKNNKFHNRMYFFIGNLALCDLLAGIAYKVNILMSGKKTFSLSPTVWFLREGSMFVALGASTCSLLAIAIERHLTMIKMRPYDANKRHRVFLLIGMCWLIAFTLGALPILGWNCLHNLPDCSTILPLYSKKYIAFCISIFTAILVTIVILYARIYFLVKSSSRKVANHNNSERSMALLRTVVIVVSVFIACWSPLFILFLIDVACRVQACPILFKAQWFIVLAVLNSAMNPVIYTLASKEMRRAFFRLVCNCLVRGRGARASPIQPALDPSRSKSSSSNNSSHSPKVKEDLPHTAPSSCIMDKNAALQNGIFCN

[5] = Ratio of drug level in brain to plasma in Sprague-Dawley rat; type: ADME; conditions: read-out: BPR
Outline: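 Abbreviated rat CNS distribution: a single 1.0 mg/kg oral dose, with brain and plasma drug levels measured over 6 h. Brain-to-plasma ratio derived from these levels.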

[6] = biological target: Sphingosine 1-phosphate receptor 1 (Rattus norvegicus) (UniProt P48303); test: Agonist activity at rat S1P1 receptor assessed as cAMP accumulation by HTRF assay relative to S1P; type: functional
Sequence of Sphingosine 1-phosphate receptor 1 (Rattus norvegicus) (P48303 whole entry): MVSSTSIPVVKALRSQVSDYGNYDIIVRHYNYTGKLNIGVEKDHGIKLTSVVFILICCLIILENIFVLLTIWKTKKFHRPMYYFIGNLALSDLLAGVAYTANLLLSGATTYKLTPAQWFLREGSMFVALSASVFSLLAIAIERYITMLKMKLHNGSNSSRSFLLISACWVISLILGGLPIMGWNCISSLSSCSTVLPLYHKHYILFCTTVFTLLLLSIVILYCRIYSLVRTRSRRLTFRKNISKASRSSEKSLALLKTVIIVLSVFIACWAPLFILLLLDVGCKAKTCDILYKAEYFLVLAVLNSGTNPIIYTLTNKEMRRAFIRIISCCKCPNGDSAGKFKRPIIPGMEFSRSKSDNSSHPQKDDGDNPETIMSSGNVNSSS

[7] = biological target: T1, Sphingosine 1-phosphate receptor 5 (Homo sapiens, UniProt Q9H228); test: Agonist activity at human S1P5 receptor by beta-arrestin recruitment assay
T1 sequence (Q9H228 whole entry): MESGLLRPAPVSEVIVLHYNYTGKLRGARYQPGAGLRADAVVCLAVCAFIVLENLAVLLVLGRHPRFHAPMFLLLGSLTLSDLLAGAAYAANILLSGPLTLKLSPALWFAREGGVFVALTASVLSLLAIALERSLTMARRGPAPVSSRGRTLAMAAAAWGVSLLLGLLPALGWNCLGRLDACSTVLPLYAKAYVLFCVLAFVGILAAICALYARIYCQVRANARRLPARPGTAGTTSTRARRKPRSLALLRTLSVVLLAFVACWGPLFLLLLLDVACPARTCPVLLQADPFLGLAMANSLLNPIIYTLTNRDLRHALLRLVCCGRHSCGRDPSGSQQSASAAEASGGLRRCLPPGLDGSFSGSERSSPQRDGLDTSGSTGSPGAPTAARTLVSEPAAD

Rattus norvegicus [8] = species on record: Rattus norvegicus; test: Toxicity in telemeterized rat assessed as effect on cardiovascular function; type: organism-based, Heart; conditions: in vivo
[9] = Oral bioavailability in Sprague-Dawley rat at 1 mg/kg; type: ADME, organism-based; conditions: in vivo
[10] = biological target: P2Y purinoceptor (Rattus norvegicus); test: Binding affinity to P2Y purinoceptor (rat) by [35S]dATPalphaS competitive binding assay; conditions: read-out: IC50
[11] = biological target: Sphingosine 1-phosphate receptor 1 (Macaca mulatta) (UniProt H9EUW9); test: Agonist activity at monkey S1P1 receptor assessed as cAMP accumulation by HTRF assay relative to S1P; type: functional
Sequence of Sphingosine 1-phosphate receptor 1 (Macaca mulatta) (H9EUW9 as listed by the source): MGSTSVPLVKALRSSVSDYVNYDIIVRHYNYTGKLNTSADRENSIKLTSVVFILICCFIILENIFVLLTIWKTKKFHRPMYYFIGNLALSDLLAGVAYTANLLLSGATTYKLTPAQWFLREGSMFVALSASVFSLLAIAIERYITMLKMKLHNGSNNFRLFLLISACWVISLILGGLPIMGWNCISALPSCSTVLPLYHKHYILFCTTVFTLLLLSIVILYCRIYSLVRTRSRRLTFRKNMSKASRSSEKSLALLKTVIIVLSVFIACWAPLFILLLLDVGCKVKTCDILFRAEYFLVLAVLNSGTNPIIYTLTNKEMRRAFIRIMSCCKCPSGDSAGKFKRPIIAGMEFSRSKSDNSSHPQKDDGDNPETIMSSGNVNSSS

[12] = biological target: T2, Sphingosine 1-phosphate receptor 1 (Homo sapiens, UniProt P21453); test: Agonist activity at human S1P1 receptor by beta-arrestin recruitment assay relative to S1P
T2 sequence (P21453 whole entry): as the sequence (H9EUW9 as listed by the source) above, with S3P, L12H, T37I, R41K, P189S, M241I, D365E counted along it

[13] = biological target: T2, Sphingosine 1-phosphate receptor 1; test: Agonist activity at human S1P1 receptor assessed as cAMP accumulation by HTRF assay relative to S1P; type: functional
[14] = biological target: Sphingosine 1-phosphate receptor 2 (Homo sapiens, UniProt O95136); test: Agonist activity at human S1P2 receptor by beta-arrestin recruitment assay
Sequence of Sphingosine 1-phosphate receptor 2 (O95136 whole entry): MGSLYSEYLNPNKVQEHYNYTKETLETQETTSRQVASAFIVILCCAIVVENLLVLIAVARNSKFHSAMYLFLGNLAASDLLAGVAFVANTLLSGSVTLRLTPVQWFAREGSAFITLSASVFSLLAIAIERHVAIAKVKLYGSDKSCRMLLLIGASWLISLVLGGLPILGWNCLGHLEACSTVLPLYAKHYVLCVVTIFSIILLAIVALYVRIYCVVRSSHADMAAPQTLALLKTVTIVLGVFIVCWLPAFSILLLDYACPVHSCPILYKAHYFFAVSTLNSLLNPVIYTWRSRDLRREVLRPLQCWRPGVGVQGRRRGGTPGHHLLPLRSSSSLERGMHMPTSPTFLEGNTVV

[15] = AUC (0 to infinity) in Sprague-Dawley rat at 1 mg/kg, iv or at 1 mg/kg, po; type: ADME, organism-based; conditions: plasma
[16] = biological target: Sphingosine 1-phosphate receptor 1 (Mus musculus, UniProt O08530); test: Agonist activity at mouse S1P1 receptor assessed as cAMP accumulation by HTRF assay; type: functional
Sequence of Sphingosine 1-phosphate receptor 1 (Mus musculus, UniProt O08530) (O08530 whole entry): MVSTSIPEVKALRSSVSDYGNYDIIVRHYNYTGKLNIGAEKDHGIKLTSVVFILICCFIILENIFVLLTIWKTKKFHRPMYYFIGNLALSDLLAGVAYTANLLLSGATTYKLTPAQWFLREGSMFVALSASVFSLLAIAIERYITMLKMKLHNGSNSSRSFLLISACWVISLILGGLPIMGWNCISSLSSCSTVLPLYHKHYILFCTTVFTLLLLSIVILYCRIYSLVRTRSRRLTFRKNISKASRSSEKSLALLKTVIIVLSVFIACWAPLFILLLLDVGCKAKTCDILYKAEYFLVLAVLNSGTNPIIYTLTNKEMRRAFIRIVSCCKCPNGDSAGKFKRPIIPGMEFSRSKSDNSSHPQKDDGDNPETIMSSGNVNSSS
Outline: (§1)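 S1P1 engagement measured as cyclase activity in a homogeneous time-resolved fluorescence (HTRF) assay.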

[17] = biological target: Sphingosine 1-phosphate receptor 1 (Macaca mulatta, UniProt H9EUW9); test: Agonist activity at monkey S1P1 receptor assessed as cAMP accumulation by HTRF assay; type: functional; outline: as §1
Sequence of Sphingosine 1-phosphate receptor 1 (Macaca mulatta, UniProt H9EUW9) (H9EUW9 whole entry): as the sequence (H9EUW9 as listed by the source) above

[18] = biological target: T2, Sphingosine 1-phosphate receptor 1; test: Agonist activity at human S1P1 receptor by beta-arrestin recruitment assay
[19] = biological target: Voltage-gated inwardly rectifying potassium channel KCNH2 (Homo sapiens, UniProt Q12809); test: Binding affinity to human ERG
Sequence of Voltage-gated inwardly rectifying potassium channel KCNH2 (Q12809 whole entry): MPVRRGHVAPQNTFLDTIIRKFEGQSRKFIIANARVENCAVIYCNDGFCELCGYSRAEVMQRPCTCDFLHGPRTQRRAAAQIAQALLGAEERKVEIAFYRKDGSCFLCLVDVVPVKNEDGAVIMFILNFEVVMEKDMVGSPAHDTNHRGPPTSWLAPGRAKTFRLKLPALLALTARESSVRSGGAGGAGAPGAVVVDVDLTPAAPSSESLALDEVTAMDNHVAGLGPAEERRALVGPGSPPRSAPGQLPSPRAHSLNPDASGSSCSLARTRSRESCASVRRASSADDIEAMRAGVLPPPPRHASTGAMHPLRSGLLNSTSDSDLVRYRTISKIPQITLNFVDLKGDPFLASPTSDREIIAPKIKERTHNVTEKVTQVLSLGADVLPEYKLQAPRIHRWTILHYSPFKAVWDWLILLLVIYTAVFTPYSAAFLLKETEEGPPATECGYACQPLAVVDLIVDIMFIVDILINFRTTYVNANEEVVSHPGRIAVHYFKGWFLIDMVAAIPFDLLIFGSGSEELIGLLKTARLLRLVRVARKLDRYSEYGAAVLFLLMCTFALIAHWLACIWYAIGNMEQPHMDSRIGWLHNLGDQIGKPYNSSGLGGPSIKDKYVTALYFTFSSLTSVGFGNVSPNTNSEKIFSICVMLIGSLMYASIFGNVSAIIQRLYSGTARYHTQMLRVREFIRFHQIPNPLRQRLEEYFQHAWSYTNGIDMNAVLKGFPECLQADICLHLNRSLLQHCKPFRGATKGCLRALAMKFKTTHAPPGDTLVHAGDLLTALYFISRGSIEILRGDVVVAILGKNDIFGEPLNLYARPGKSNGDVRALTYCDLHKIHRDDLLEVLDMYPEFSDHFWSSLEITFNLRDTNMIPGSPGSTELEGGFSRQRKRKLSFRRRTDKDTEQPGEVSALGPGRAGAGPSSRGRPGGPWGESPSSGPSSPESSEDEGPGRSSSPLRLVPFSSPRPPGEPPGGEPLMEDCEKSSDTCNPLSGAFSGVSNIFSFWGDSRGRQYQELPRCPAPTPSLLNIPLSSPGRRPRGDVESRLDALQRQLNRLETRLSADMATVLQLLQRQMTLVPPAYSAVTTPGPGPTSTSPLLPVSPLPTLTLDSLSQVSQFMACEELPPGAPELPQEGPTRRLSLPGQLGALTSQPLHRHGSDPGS

[20] = biological target: T3, Sphingosine 1-phosphate receptor 4 (Homo sapiens) (UniProt O95977); test: Agonist activity at human S1P4 receptor by beta-arrestin recruitment assay relative to S1P
T3 sequence (whole entry): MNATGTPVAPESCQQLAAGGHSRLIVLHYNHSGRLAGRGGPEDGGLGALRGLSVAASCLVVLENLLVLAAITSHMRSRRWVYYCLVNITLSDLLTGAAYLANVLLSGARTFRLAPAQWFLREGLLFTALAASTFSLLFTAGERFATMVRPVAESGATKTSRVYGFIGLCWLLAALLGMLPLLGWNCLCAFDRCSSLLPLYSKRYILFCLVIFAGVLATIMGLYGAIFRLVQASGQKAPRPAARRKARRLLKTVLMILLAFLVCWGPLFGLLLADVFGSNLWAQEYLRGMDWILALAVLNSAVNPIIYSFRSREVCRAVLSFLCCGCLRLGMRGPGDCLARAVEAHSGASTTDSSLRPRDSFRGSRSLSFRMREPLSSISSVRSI

[21] = biological target: T2, Sphingosine 1-phosphate receptor 1; test: Agonist activity at human S1P1 receptor assessed as cAMP accumulation by HTRF assay; type: functional; outline: as §1
[22] = biological target: Sphingosine 1-phosphate receptor 1 (Mus musculus) (UniProt O08530); test: Agonist activity at mouse S1P1 receptor assessed as cAMP accumulation by HTRF assay relative to S1P; type: functional
Sequence of Sphingosine 1-phosphate receptor 1 (Mus musculus) (O08530 whole entry): as the sequence (O08530 whole entry) above

[23] = biological target: Sphingosine-1-phosphate receptor 1 (Canis lupus familiaris, UniProt W5VNF7); test: Agonist activity at dog S1P1 receptor assessed as cAMP accumulation by HTRF assay; type: functional; outline: as §1
Sequence of Sphingosine-1-phosphate receptor 1 (W5VNF7 whole entry): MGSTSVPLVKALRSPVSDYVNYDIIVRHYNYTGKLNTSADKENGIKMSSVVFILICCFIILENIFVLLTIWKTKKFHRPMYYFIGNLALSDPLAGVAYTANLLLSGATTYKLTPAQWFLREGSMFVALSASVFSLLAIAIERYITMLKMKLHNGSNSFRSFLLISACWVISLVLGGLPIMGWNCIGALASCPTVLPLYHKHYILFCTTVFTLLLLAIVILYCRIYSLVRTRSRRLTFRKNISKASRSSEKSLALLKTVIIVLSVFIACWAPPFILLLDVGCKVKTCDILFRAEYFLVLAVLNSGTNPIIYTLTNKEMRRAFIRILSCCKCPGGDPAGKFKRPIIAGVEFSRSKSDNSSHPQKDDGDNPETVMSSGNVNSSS

[24] = biological target: T1, Sphingosine 1-phosphate receptor 5; test: Agonist activity at human S1P5 receptor by beta-arrestin recruitment assay relative to S1P
Rattus norvegicus [25] = species on record: Rattus norvegicus; test: Reduction in lymphocyte count in Sprague-Dawley rat; type: functional, organism-based
Outline: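 A PK/PD model relating plasma drug concentration to circulating lymphocyte counts was used to derive the plasma concentration that reduces lymphocytes by 50% (LL IC50, ng/mL).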

[26] = biological target: Sphingosine-1-phosphate receptor 1 (Canis lupus familiaris) (UniProt W5VNF7); test: Agonist activity at dog S1P1 receptor assessed as cAMP accumulation by HTRF assay relative to S1P; type: functional
Sequence of Sphingosine-1-phosphate receptor 1 (Canis lupus familiaris) (W5VNF7 as listed by the source): as the sequence (W5VNF7 whole entry) above

Cytochrome P450 2C9 = Cytochrome P450 2C9 (Homo sapiens, UniProt P11712); test: Inhibition of CYP2C9 (unknown origin); type: ADME
Sequence of Cytochrome P450 2C9 (P11712 whole entry): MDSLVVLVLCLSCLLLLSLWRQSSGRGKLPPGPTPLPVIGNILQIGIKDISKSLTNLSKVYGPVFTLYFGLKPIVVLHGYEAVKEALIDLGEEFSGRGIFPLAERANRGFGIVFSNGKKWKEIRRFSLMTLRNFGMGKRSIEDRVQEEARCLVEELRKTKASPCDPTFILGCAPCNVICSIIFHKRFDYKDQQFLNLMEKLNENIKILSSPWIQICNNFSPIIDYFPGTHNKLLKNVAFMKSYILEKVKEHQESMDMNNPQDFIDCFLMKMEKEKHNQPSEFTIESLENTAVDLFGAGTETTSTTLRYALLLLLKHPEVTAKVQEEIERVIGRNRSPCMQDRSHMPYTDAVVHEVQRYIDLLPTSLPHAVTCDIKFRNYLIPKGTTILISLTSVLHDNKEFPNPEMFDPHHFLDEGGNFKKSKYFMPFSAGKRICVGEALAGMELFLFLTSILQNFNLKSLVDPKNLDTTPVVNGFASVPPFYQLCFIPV

[27] = Cmax in Sprague-Dawley rat at 1 mg/kg, po; type: ADME, organism-based; set-up: dose 1 mg/kg, route oral; conditions: in vivo
[28] = Tmax in Sprague-Dawley rat at 1 mg/kg, po; type: ADME, organism-based; set-up: dose 1 mg/kg, route oral; conditions: in vivo
[29] = biological target: T4, Sphingosine 1-phosphate receptor 4 (Homo sapiens, UniProt O95977); test: Agonist activity at human S1P4 receptor by beta-arrestin recruitment assay
T4 sequence (O95977 whole entry): T3 sequence (whole entry)

[30] = biological target: Sphingosine 1-phosphate receptor 1 (Rattus norvegicus, UniProt P48303); test: Agonist activity at rat S1P1 receptor assessed as cAMP accumulation by HTRF assay; type: functional; outline: as §1
Sequence of Sphingosine 1-phosphate receptor 1 (Rattus norvegicus, UniProt P48303) (P48303 whole entry): as the sequence (P48303 whole entry) above

[31] = Elimination half life in Sprague-Dawley rat at 1 mg/kg, po; type: ADME, organism-based; set-up: dose 1 mg/kg, route oral; conditions: in vivo, read-out: beta t1/2 (converted)

Molecule `CCCCCCCCCCCCC/C=C/[C@@H](O)[C@@H](N)COP(=O)(O)O` has an EC50 [1] of 2.1 nM.

For `CC(C)Oc1ccc(COc2ccc3c(c2)c(Cl)c2n3CC[C@@H]2CC(=O)O)cc1C#N`, the Vd [2] was 0.9 L/kg, the clearance [3] was 3.2 mL/min/kg and the EC50 [4] was over 10000 nM. The Kp [5] was 0.09, the Emax [6] was 93% and the EC50 [7] was 47 nM. The Activity (Rattus norvegicus [8]) was “Non-toxic”, the bioavailability [9] was 76.4% and the IC50 [10] was 390 nM. For the same molecule, the Emax [11] was 96%, the Emax [12] was 112% and the Emax [13] was 94%. It also gave an EC50 [14] of over 10000 nM, an AUC(0-inf) [15] of 4210 ng·h/mL and an EC50 [16] of 0.05 nM. For the same molecule, the EC50 [17] was 0.038 nM, the EC50 [18] was 0.63 nM and the Activity [19] was “Not Active”. It also gave an Emax [20] of 85%, an EC50 [21] of 0.025 nM and an Emax [22] of 104%. It also gave an EC50 [23] of 0.049 nM, an Emax [24] of 84% and an IC50 (Rattus norvegicus [25]) of 0.0104 µg/mL (≈ 0.0237 µM). For the same molecule, the Emax [26] was 66%, the IC50 (Cytochrome P450 2C9) was 8500 nM and the Cmax [27] was 618 ng/mL. The Tmax [28] was 4 h, the EC50 [29] was 8600 nM and the EC50 [30] was 0.072 nM. It also gave a half-life [31] of 3.44 h.

Molecule `O=C(O)CC1CCn2c1cc1cc(OCc3ccc(C4CCCC4)c(C(F)(F)F)c3)ccc12` (racemic) has an EC50 [21] of 0.095 nM.

Work on `N#Cc1cc(COc2ccc3c(c2)cc2n3CCC2CC(=O)O)ccc1C1CCCC1` (racemic) yielded an Emax [13] of 92% and an EC50 [21] of 0.49 nM.

For `O=C(O)CC1CCn2c1cc1cc(OCc3ccc(Cl)c(C(F)(F)F)c3)ccc12` (racemic), the Emax [13] was 116% and the EC50 [21] was 150 nM.

`N#Cc1ccc(COc2ccc3c(c2)cc2n3CCC2CC(=O)O)cc1C(F)(F)F` (racemic) gave an Emax [13] of 104% and an EC50 [21] of 83 nM.

With `COc1ccc(COc2ccc3c(c2)cc2n3CCC2CC(=O)O)cc1C#N` (racemic) the Emax [13] was 122% and the EC50 [21] was 38 nM.

`O=C(O)CC1CCn2c1cc1cc(OCc3ccc(OCF)c(C(F)(F)F)c3)ccc12` (racemic) showed an Emax [13] of 119% and an EC50 [21] of 6.7 nM.

Work on `CC(C)Oc1ccc(COc2ccc3c(c2)cc2n3CCC2CC(=O)O)cc1C(F)(F)F` (racemic) [listing 1 of 2 here] yielded an EC50 [21] of 0.15 nM.

For `CC(C)Oc1ccc(COc2ccc3c(c2)cc2n3CCC2CC(=O)O)cc1C#N` (racemic) [listing 1 of 2 here], the EC50 [21] was 0.15 nM.

`O=C(O)CC1CCn2c1cc1cc(OCc3ccc(OCC4CC4)c(C(F)(F)F)c3)ccc12` (racemic) gave an Emax [13] of 100% and an EC50 [21] of 1.1 nM.

Molecule `CC(C)Oc1ccc(COc2ccc3c(c2)cc2n3CCC2CC(=O)O)cc1C#N` (racemic) [listing 2 of 2 here] has an Emax [13] of 105%.

`CC(C)Oc1ccc(COc2ccc3c(c2)cc2n3CCC2CC(=O)O)cc1C(F)(F)F` (racemic) [listing 2 of 2 here] gave an Emax [13] of 112%.
